Measurements from ChEMBL document CHEMBL4513216, “Probing the Open Global Health Chemical Diversity Library for Multistage-Active Starting Points for Next-Generation Antimalarials” (ACS Infect Dis, 2020).

Test: Toxicity liver stage against HepG2, at 10uM
Format: cell-based
Parameters: test concentration 10 uM, cell line HepG2-A16-CD81EGFP
Conditions: human, HepG2-A16-CD81EGFP cells; read-out: INHIBITION
Summary of the method: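 Uninfected HepG2-A16-CD81EGFP cells, 3 × 10^3 per well, 1536-well, plated on prespotted compound at 10 μM final, parasite-free screening media added to match infected plates; puromycin 10 μM positive, DMSO 0.5% negative; run in parallel with 48 h PbLuc assay at 37 °C, 5% CO2; viability by CellTiter-Glo luminescence, normalized to controls.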
In the case of `CCN(Cc1nc2c(cnn2C)c(=O)[nH]1)Cc1ccco1`, the cytotoxicity at 10 µM is reported as -2.8%. For `c1cc2c(cc1OC[C@@H]1CCCN3CCCC[C@H]13)OCCO2`, the cytotoxicity at 10 µM was -2.48%. For `CC(=O)c1cc(CN2C[C@@H]3CC[C@H]2CN(Cc2c(C)noc2C)C3)cs1`, the cytotoxicity at 10 µM was -1.43%. `OCCn1nccc1C1CCN(CCOc2ccccc2)CC1` gave a cytotoxicity at 10 µM of -0.121%. With `CC(C)CC(N)C1=NC(=C2N=CN=N2)NO1` (stereo not given) the cytotoxicity at 10 µM was 10.6%. Work on `NS(=O)(=O)CCNC(=O)c1ccc(-c2ccc(F)cc2)cc1F` yielded a cytotoxicity at 10 µM of -3.62%. With `O=C(NCCC(O)c1ccoc1)Nc1cccs1` (stereo not given) the cytotoxicity at 10 µM was -2.55%. `Cc1cc(NCc2ccc(C#N)cc2)n2nc(C)cc2n1` showed a cytotoxicity at 10 µM of -10.9%. `CCOC(C)C(=O)Nc1ccc2c(ccn2CC)c1` (stereo not given) showed a cytotoxicity at 10 µM of 0.877%. `CN(CC1CC1)C(=O)Cc1csc(-c2ncccn2)n1` gave a cytotoxicity at 10 µM of 4.56%. Work on `Cc1nc(N2CCN(C(=O)NCc3cscn3)CC2)sc1C` yielded a cytotoxicity at 10 µM of -11.3%. In the case of `Cc1ccccc1OCn1ccc(C(=O)NCCN2CCOCC2)n1`, the cytotoxicity at 10 µM is reported as 8.02%. `COC(=O)c1sccc1S(=O)(=O)N1CCC(Oc2ncccc2Cl)CC1` showed a cytotoxicity at 10 µM of -16.8%. Molecule `Cc1ccoc1C(=O)NC1CCN(Cc2cccc3c2OCCO3)CC1` has a cytotoxicity at 10 µM of 1.18%. `Cc1n[nH]c(C2CN(Cc3ncc(C(C)C)o3)CCO2)n1` (stereo not given) gave a cytotoxicity at 10 µM of -6.32%. Work on `Cc1ccsc1C(=O)N1Cc2ncn(C)c2C(COCC2CC2)C1` (stereo not given) yielded a cytotoxicity at 10 µM of 6.76%. With `O=C(O)c1csc(S(=O)(=O)N2CCCc3cc(OC(F)F)ccc32)c1` the cytotoxicity at 10 µM was -9.69%. Molecule `Cn1c2c(c(=O)n1C)CN(C(=O)c1cccc(F)c1)CCC2` has a cytotoxicity at 10 µM of -101%. `Cn1ccnc(Sc2ccc(O)cc2)c1=O` gave a cytotoxicity at 10 µM of 6.64%. `CC(C)CC(CNC(=O)c1cccnc1Oc1cccnc1)N(C)C` (stereo not given) showed a cytotoxicity at 10 µM of 1.44%. `O=C(NC1(c2nccs2)CCCC1)c1cc(C2CC2)[nH]n1` gave a cytotoxicity at 10 µM of 2%. With `CNc1ncccc1CN1CCN2CCN(C)CC2C1` (stereo not given) the cytotoxicity at 10 µM was -2.46%. `CCN(CC)CC(=O)Nc1ccc(-n2ccc(C(N)=O)n2)cc1` gave a cytotoxicity at 10 µM of -6.9%. Molecule `Cc1cnn(CC2CN(Cc3nc(-c4ccsc4)no3)CCO2)c1` (stereo not given) has a cytotoxicity at 10 µM of -9.74%. `CN(Cc1nc2ccccc2[nH]1)C(=O)CN(C)c1ccccc1` gave a cytotoxicity at 10 µM of -2.46%. Work on `CCN1CCOC(CNCc2ccccc2OCc2ccccn2)C1` (stereo not given) yielded a cytotoxicity at 10 µM of -10.1%. Work on `CCNC(=O)c1ccnc(CC2COc3c(cccc3OC)C2)c1` (stereo not given) yielded a cytotoxicity at 10 µM of 0.441%. `Cc1nnc(CN(C)CCCOc2ccc(Cl)cc2)o1` showed a cytotoxicity at 10 µM of -1.69%. With `O=C(O)c1csc(S(=O)(=O)Nc2c(F)cccc2-n2cccn2)c1` the cytotoxicity at 10 µM was -7.32%. With `COc1ccc(OC2CCN(C(=O)c3cnc(C)s3)CC2)cc1` the cytotoxicity at 10 µM was -18%. With `O=C1CCCCN1CC(=O)N1CCCC(c2ccccc2)C1` (stereo not given) the cytotoxicity at 10 µM was -1.05%. Molecule `CN(C)C(C(=O)NCC1(Cn2cccn2)CC1)c1ccc(F)cc1` (stereo not given) has a cytotoxicity at 10 µM of 3.65%. In the case of `Fc1cccc(Cl)c1CNCCCOc1ccccn1`, the cytotoxicity at 10 µM is reported as -3.33%. `Cc1cnccc1N1CCN(C[C@]2(O)CCCN3CCCC[C@@H]32)CC1` gave a cytotoxicity at 10 µM of 10.4%. `CCCNC(=O)CNC(=O)CC1CCCc2cc(OC)ccc21` (stereo not given) gave a cytotoxicity at 10 µM of -4.52%. `CCc1nnc(CN2CCCC(c3cc(C(F)(F)F)[nH]n3)C2)o1` (stereo not given) gave a cytotoxicity at 10 µM of 6.88%. For `CNC(=O)Cn1c(-c2ccco2)nn(-c2ccccc2OC)c1=O`, the cytotoxicity at 10 µM was 2.51%. In the case of `Cn1c(CC2CCS(=O)(=O)C2)nnc1SCCOc1ccccc1F` (stereo not given), the cytotoxicity at 10 µM is reported as -6.82%. In the case of `CC(C)(C)OC(=O)NCCC(=O)NCC(O)c1cccc(F)c1` (stereo not given), the cytotoxicity at 10 µM is reported as -2.48%. `Cc1csc(Nc2nccnc2C2CCCN2C(=O)C(C)C)n1` (stereo not given) gave a cytotoxicity at 10 µM of 1.3%. Molecule `Cc1noc([C@H]2C[C@@H]3CCN(CC4CC4)C[C@H]3O2)n1` has a cytotoxicity at 10 µM of -7.23%. Molecule `Cc1nc(C2CCCN(C(=O)c3ccoc3)C2)no1` (stereo not given) has a cytotoxicity at 10 µM of -13.1%. Molecule `O=C(c1ccc(Cl)cc1)N1CCC(N2CCCNC2=O)CC1` has a cytotoxicity at 10 µM of 8.55%. For `COc1cccc([C@@]2(O)CC[C@@H]3CN(C(=O)c4c[nH]nc4C)C[C@@H]32)c1`, the cytotoxicity at 10 µM was 2.67%. For `CN(C)CCN1C(=O)CO[C@@H]2CN(c3ncc(F)cn3)C[C@H]21`, the cytotoxicity at 10 µM was 0.81%. Molecule `COc1ccc(-c2nnc(CN3CCNC(=O)C3)o2)cc1` has a cytotoxicity at 10 µM of -2.27%. Work on `CCCNS(=O)(=O)c1cc2c3c(c1)c(C)cc(=O)n3CCC2` yielded a cytotoxicity at 10 µM of 3.94%. For `CC(=O)NCCC(=O)NCc1cccnc1-n1cnc2ccccc21`, the cytotoxicity at 10 µM was -14.2%. `CN(C)c1nc2cn(C3CC(C)(C)NC(C)(C)C3)c(=O)c-2c[nH]1` gave a cytotoxicity at 10 µM of 6.39%. Molecule `CN(C)S(=O)(=O)N1C[C@@H]2C[C@H](C(=O)Nc3ccccc3)[C@H](C1)O2` has a cytotoxicity at 10 µM of 5.86%. With `Cc1nccn1CC1CCN(C(=O)c2ccccc2)CC1` the cytotoxicity at 10 µM was -4.17%. With `CS(=O)(=O)N1CC2(CCN(CC3CC3)C2)Cc2ccccc21` (stereo not given) the cytotoxicity at 10 µM was -1.93%. Molecule `CC(C)(CNc1cc(F)ccc1F)S(C)(=O)=O` has a cytotoxicity at 10 µM of -2.94%. For `Cc1ccc2c(c1)OCCN2C(=O)c1ccc(=O)n(C)c1`, the cytotoxicity at 10 µM was -5.88%. `Cc1cc(C)n(C2CCCN(C(=O)c3ccc4c(c3)COC4)C2)n1` (stereo not given) showed a cytotoxicity at 10 µM of -6.1%.
